Reference: publication PMC6970618 (Bioorganic & medicinal chemistry letters, 2018)
pEC50: −log10 of the molar value. Entries after “also recorded” stand apart in the source; their conditions may differ. Read-outs that look alike come from different tables or passages of the source.

Experiments:
TcCYP51 = TcCYP51 (Trypanosoma cruzi, UniProt Q7Z1V1); assay: TcCYP51 counter-screen; assay type: biochemical, T. cruzi; settings: for TcCYP51 inhibition: result in words
T. cruzi = T. cruzi cytostatic/cytocidal assay; assay type: cell-based, Trypanosoma cruzi; settings: cytocidal versus cytostatic behaviour
Vero cells = assay: Host Vero cell toxicity counter-read of the amastigote assay; assay type: cell-based
Summary of the method: (§1)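 Intracellular T. cruzi amastigotes cultured in Vero host cells, with the host Vero cells read in parallel. pEC50 is the mean of independent EC50 determinations: three or more ± standard deviation, or for some compounds two ± range.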

[1] = Intrinsic clearance in mouse liver microsomes; assay type: in vitro ADME; settings: result in words
T. cruzi amastigotes = assay: Intracellular T. cruzi amastigote assay in Vero cells; assay type: cell-based, Trypanosoma cruzi; settings: for EC50: Trypanosoma cruzi, Vero; for Tc pEC50: T. cruzi amastigote cultures in Vero cells, mean of three or more EC50 determinations ± standard deviation
Summary of the method: as §1

[2] = host Vero cells, mean of three or more EC50 determinations ± standard deviation

TcCYP51, sequence (Q7Z1V1 whole entry): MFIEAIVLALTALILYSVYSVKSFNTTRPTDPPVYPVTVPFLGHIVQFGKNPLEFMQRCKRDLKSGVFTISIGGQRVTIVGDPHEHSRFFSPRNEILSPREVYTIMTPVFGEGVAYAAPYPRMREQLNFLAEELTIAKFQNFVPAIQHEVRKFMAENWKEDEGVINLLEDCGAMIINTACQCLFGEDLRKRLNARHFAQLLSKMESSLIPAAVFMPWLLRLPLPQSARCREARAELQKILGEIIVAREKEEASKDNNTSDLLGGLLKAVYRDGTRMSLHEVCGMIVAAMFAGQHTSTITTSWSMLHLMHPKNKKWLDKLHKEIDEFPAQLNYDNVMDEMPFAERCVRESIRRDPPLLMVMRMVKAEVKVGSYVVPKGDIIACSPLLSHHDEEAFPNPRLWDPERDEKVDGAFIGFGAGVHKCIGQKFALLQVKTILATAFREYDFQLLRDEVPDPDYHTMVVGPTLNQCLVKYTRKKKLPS

Row | TcCYP51 inhibition (TcCYP51) | SMILES | Cytocidal (T. cruzi) | EC50 (T. cruzi amastigotes; read-out: Tc pEC50 (converted)) [nM] | also measured
1 |  | COc1cc(OC)cc(C(=O)Nc2ccc(Nc3nc(C)cc(N(C)C)n3)cc2)c1 [Compound 1] | cytocidal behavior |  | pEC50 (TcCYP51): < 5.00; Vero pEC50 (Vero cells; Table 2: host Vero cells, mean of two EC50 determinations ± range (1, 4b: ± standard deviation from > 2 determinations)): 5.2 ± 0.3; stability in mouse liver microsomes (MLM) [1]: stable; EC50 (T. cruzi amastigotes; read-out: pEC50 against T. cruzi parasites (converted)): 126 nM
2 | did not inhibit TcCYP51 | COc1cc(Nc2nc(C)cc(N(C)C)n2)ccc1F [Compound 4d] | cytocidal |  | Vero pEC50 (Vero cells; [2]): 4.5 ± 0.1; Tc pEC50 (T. cruzi amastigotes): 6.4 ± 0.3
3 |  | Cc1cc(N(C)C)nc(Nc2ccc(C(=O)N3CCCCC3)cc2)n1 [Compound 5a] |  | 2000 | toxicity against the host cells (Vero cells; at the top concentration tested (50 μM)): no toxicity
4 | did not inhibit TcCYP51 | Cc1cc(N(C)C)nc(NCc2ccccc2)n1 [Compound 6a] | cytocidal | 3160 | Vero pEC50 (Vero cells; [2]): < 4.3; Tc pEC50 (T. cruzi amastigotes): 5.5 ± 0.3
5 |  | Cc1cc(N(C)C)nc(NC2CCN(C(=O)Cc3ccc(F)cc3F)CC2)n1 [Compound 6e] |  | 3160 | 
6 | no activity versus TcCYP51 | COc1cc(OC)cc(C(=O)N[C@H]2CC[C@H](Nc3nc(C)cc(N(C)C)n3)CC2)c1 [Compound 8b] | cytocidal |  | 
7 |  | COc1cc(Nc2nc(C)cc(N3CCCC3)n2)ccc1F [Compound 13b] |  | 316 | 
8 |  | COc1cc(Nc2cc(C)nc(NCc3ccccc3)n2)ccc1F [Compound 17c] | cytostatic behavior; also recorded: no longer cytocidal | 79.4 | 
9 |  | COc1cc(Nc2nc(C(C)C)cc(N(C)C)n2)ccc1F [Compound 18c] |  | 2000 | 
10 |  | COc1cc(Nc2nc(C(=O)N3CCCC3)cc(N(C)C)n2)ccc1F [Compound 18e] |  | 31600 | 
